Data published in PubChem BioAssay AID624020 (Broad Institute, 2012).
Activity calls are given as the source filed them.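 How the source made its calls: active means fitted curve reaching 35% inhibition at both 405 and 600 nm absorbance, in duplicate, within twice the top valid dose; inactive means the rest, including signal rising instead of falling.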

System: not listed separately
Test: bacterial growth inhibition with EDDHA chelator – absorbance 405 nm, dry powder, set 3, pyoverdine/PvdQ inhibitor project, dose response (AID 624020)
Settings: P. aeruginosa growth + EDDHA, pyoverdine absorbance 405 nm; at 50 µM (top of the series)
How it was run: (§1)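 Assay system: P. aeruginosa ATCC 15692; quantity: final bacterial OD600 0.0000005; buffer or medium: succinate M9 medium, pH 7.0, with 2 µM iron chelator EDDHA; technique: absorbance at 405 nm reflecting pyoverdine production; timing: Bacteria-compound culture for 24–30 h at 37 °C, humidified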

Row | SMILES | activity change, negative = inhibition
1 | N#CC(c1cccc(Cl)n1)c1ccc(Cl)cc1Cl (centres undefined) | 0.286% (inactive)
2 | N#CC(c1ccc(C(F)(F)F)c(Cl)n1)c1ccccc1OC(F)(F)F (centres undefined) | -1.95% (inactive)
3 | CCCCC(C#N)c1ccccc1OC(F)(F)F (centres undefined) | -1.21% (inactive)
4 | CCCCC(C#N)c1ccc(F)cc1 (centres undefined) | 8.04% (inactive)
5 | N#Cc1cccc(C(C#N)c2ccc(Cl)cc2Cl)n1 (centres undefined) | -0.74% (inactive)
6 | N#CC(c1cccc(C(F)(F)F)n1)c1ccccc1OC(F)(F)F (centres undefined) | 7.17% (inactive)
7 | CCCCC(C#N)c1ccc(Cl)cc1 (centres undefined) | -10.7% (inactive)
8 | N#CC(c1ccc(C(F)(F)F)cc1)c1cccc(Cl)n1 (centres undefined) | 17.5% (inactive)
9 | Cc1cccc(C(C#N)c2ccc(Cl)cc2)n1 (centres undefined) | 14% (inactive)
10 | N#CC(c1cccc(C(F)(F)F)n1)c1ccc(Cl)cc1F (centres undefined) | -4.42% (inactive)
11 | N#Cc1cccc(C(C#N)c2ccccc2OC(F)(F)F)n1 (centres undefined) | 4.22% (inactive)
12 | CCCCC(C#N)c1ccc(Cl)cc1F (centres undefined) | 15.6% (inactive)
13 | CCCCC(C#N)c1ccc(Cl)cc1Cl (centres undefined) | 14.9% (inactive)
14 | N#Cc1cccc(C(C#N)c2ccc(Cl)cc2F)n1 (centres undefined) | 7.99% (inactive)
15 | N#CC(c1ccc(C(F)(F)F)cc1)c1cccc(C(F)(F)F)n1 (centres undefined) | 20.5% (inactive)
16 | Cc1ccc(C(C#N)c2ccccc2OC(F)(F)F)nc1C#N (centres undefined) | 9.74% (inactive)
17 | N#CC(c1cccc(Cl)n1)c1ccccc1OC(F)(F)F (centres undefined) | -0.322% (inactive)
18 | N#CC(c1ccc(Cl)cc1)c1ccc(C(F)(F)F)cn1 (centres undefined) | 8.01% (inactive)

Row | SMILES | activity change, negative = inhibition
19 | Cc1ccc(C(C#N)c2ccc(F)cc2)nc1C#N (centres undefined) | 4.87% (inactive)
20 | CC(C)CC(C#N)c1ccc(Cl)cc1 (centres undefined) | 3.56% (inactive)
21 | N#CC(c1ccc(Cl)cc1)c1ccc(Cl)cn1 (centres undefined) | -3.9% (inactive)
22 | N#CC(c1ccc(Cl)cc1Cl)c1ncccc1Cl (centres undefined) | 13% (inactive)
23 | CCCCC(C#N)c1ccc(C(F)(F)F)cc1 (centres undefined) | 16.2% (inactive)
24 | N#CC(c1ccc(C(F)(F)F)cc1)c1ccc(C(F)(F)F)c(Cl)n1 (centres undefined) | 20.8% (inactive)
25 | N#Cc1cccc(C(C#N)c2ccc(Cl)cc2)n1 (centres undefined) | 3.83% (inactive)
26 | CC(C#N)(c1ccc(Cl)cc1)c1ccc(C(F)(F)F)cn1 (centres undefined) | 9.6% (inactive)
27 | N#CC(c1ccc(Cl)cc1)c1ccc(C(F)(F)F)c(Cl)n1 (centres undefined) | -1.44% (inactive)
28 | CCCC(C#N)c1ccc(Cl)cc1 (centres undefined) | -9% (inactive)
29 | COc1cccc(C(C#N)c2ccc(F)cc2)n1 (centres undefined) | 9.45% (inactive)
30 | Cc1ccc(C(C#N)c2ccc(Cl)cc2)nc1 (centres undefined) | 7.58% (inactive)
31 | N#CC(CC1CC1)c1ccc(Cl)cc1 (centres undefined) | 3.25% (inactive)
32 | N#Cc1ccc(C(C#N)c2ccc(Cl)cc2)nc1 (centres undefined) | 5.84% (inactive)
33 | N#CC(c1ccc(C(F)(F)F)c(Cl)n1)c1ccc(Cl)cc1F (centres undefined) | 2.37% (inactive)
34 | Cc1ccc(C(C#N)c2ccc(Cl)cc2)nc1C#N (centres undefined) | 5.29% (inactive)
35 | N#Cc1ccc(C(C#N)c2ccc(Cl)cc2Cl)nc1 (centres undefined) | 4.54% (inactive)

System: P. aeruginosa growth + EDDHA, pyoverdine absorbance 405 nm
Test: as above
Settings: not given
How it was run: as §1

Row | SMILES | AC35
36 | N#CC(c1ccc(Cl)cc1)c1cccc(C(F)(F)F)n1 (centres undefined) | 16.8 µM
37 | N#CC(c1ccc(Cl)cc1)c1cccc(Cl)n1 (centres undefined) | 33.5 µM
38 | N#CC(c1ccc(C(F)(F)F)c(Cl)n1)c1ccc(Cl)cc1Cl (centres undefined) | > 50 µM (inactive)
39 | N#CC(c1ccc(F)cc1)c1cccc(C(F)(F)F)n1 (centres undefined) | 44.8 µM
